Published values pooled from the literature.
Each line is one published result; the experiments were not run side by side.
Target: Mitogen-activated protein kinase kinase kinase 9 (MAP3K9, Homo sapiens, UniProt P80192)

| SMILES | assay | conditions | remaining binding |
| --- | --- | --- | --- |
| CN(C)C(=O)Cn1cc(-c2nc([C@@](C)(c3ccc(-c4cnc(N)nc4)cc3)C3CC3)no2)cn1 | cell-free assay, competition with immobilised ligand | 1 µM | 100% |
| F[C@@H]1CCN(c2nccc(-c3cnn4ncccc34)n2)C1 | binding | 1 µM | 78% |
| FC(F)(F)Oc1cccc(-c2cnc3ccc(-c4ccncc4)nn23)c1 | cell-free assay, competition with immobilised ligand | 5 µM | 77% |
| N#Cc1ccc(Nc2ccc3[nH]c(=O)[nH]c3c2)c(Cl)c1 | cell-free assay, competition with immobilised ligand | 1 µM | 100% |
| O=C(NCCCN1CCOCC1)c1ccc(Nc2nccc(-c3cc4ccccc4s3)n2)cc1 | binding, competition with immobilised ligand | 1 µM | 14% |
| C[C@H](NC(=O)c1cnc2n1[C@](C)(Cc1ccc(C#N)cc1)C(=O)N2c1cc(Cl)c(F)c(Cl)c1)C(=O)NC1(c2ccccn2)CC1 | cell-free assay, competition with immobilised ligand | 1 µM | 100% |
| O=C(c1ccc(Nc2nccc(-c3cc4ccccc4s3)n2)cc1)N1CCC(N2CCCC2)CC1 | binding, competition with immobilised ligand | 1 µM | 27% |
| Nc1c(C(=O)NCc2ccc(C(=O)NCCCC3CCCCC3)cc2)cnn1-c1ccccc1 | cell-free assay, competition with immobilised ligand | 0.1 µM | 96% |
| COc1cnc(Nc2cccc(S(N)(=O)=O)c2)nc1N1CCN(c2ccccc2)C(=O)C1 | binding, competition with immobilised ligand | 1 µM | 98% |
| CN([C@@H]1CCc2c(CC(=O)O)c3ccccc3n2C1)S(=O)(=O)c1ccc(F)cc1 | cell-free assay, competition with immobilised ligand | 1 µM | 100% |
| C[C@H]1CCN(c2nccc(-c3cnn4ncccc34)n2)C1 | binding | 1 µM | 100% |
| Cc1cnc(Nc2ccc(C(=O)N3CCC(N4CCCC4)CC3)cc2)nc1-c1cc2ccccc2s1 | binding, competition with immobilised ligand | 1 µM | 3.3% |
| C[C@@H]1CN(c2ccc3ncc(-c4ccc5[nH]nc(C6CC6)c5c4)n3n2)C[C@H](C)O1 | binding, competition with immobilised ligand | 0.5 µM | 100% |
| CC(C)(C)c1ccc(-c2nc(CBr)nn2-c2cccc(O)c2)cc1 | cell-free assay, competition with immobilised ligand | 10 µM | 91% |
| O=C(NCC1CCOCC1)c1n[nH]cc1NC(=O)c1c(F)cccc1F | binding, competition with immobilised ligand | 1 µM | 100% |
| Cc1nccc(COC(=O)N2C[C@@H]3[C@@H](CNC(=O)c4ccc5[nH]nnc5c4)[C@@H]3C2)n1 | cell-free assay, competition with immobilised ligand | 1 µM | 89% |
| CCN1CCN(Cc2ccc(C(=O)Nc3ccc(C)c(Oc4ccc5c(c4)CC(=O)N5)c3)cc2C(F)(F)F)CC1 | binding, competition with immobilised ligand | 1 µM | 100% |
| c1cnn2ncc(-c3ccnc(N4CCC45COC5)n3)c2c1 | binding | 1 µM | 85% |
| CNC(=O)[C@@H]1CC[C@@H](n2c(-c3ccc4cnccc4c3)nc3ccc(C(=O)NCc4cccc(C(N)=O)c4)cc32)C1 | binding, competition with immobilised ligand | 1 µM | 100% |
| N[C@H]1CCN(c2nccc(-c3cnn4ncccc34)n2)C1 | binding | 1 µM | 87% |
| CCCCN(CCCC)C(=O)CN1C[C@@H](c2cc(OC)c3c(c2)OCO3)[C@H](C(=O)O)[C@H]1CC(C)(C)CCC | cell-free assay, competition with immobilised ligand | 1 µM | 98.8% |
| CC1CCCN1c1nccc(-c2cnn3ncccc23)n1 (stereo not shown) | binding | 1 µM | 100% |
| COc1ncc2cc3ccccc3nc2c1C#N | cell-free assay, competition with immobilised ligand | 5 µM | 97% |
| CN(C)c1nccc(-c2cnc3ncccn23)n1 | binding | 1 µM | 65% |
| Nc1ncc2c(n1)-c1c([nH]c3ccc(C#CC4CC4)cc13)CCCC2 | binding, competition with immobilised ligand | 1 µM | 100% |
